How the values were obtained:
MeV isolates = assay: in vitro efficacy testing against a panel of MeV isolates; assay type: cell-based, measles virus
Summary of the method: (§1)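 Virus yield reduction: cell-associated progeny titred by TCID₅₀. MeV is handled on Vero-hSLAM cells and CDV on Vero-cSLAM cells. Compound in DMSO. EC₅₀ from four-parameter variable-slope non-linear regression, with 95% asymmetric confidence intervals, from at least three independent experiments per virus. SI = CC₅₀/EC₅₀. MeV panel covers seven endemic genotypes; CDV strains are recombinant 5804PeH and Snyder Hill.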

[1] = system: CDV-5804PeH and Snyder Hill isolate; assay: in vitro efficacy testing against pathogenic CDV strains; assay type: cell-based, canine distemper virus; conditions: recombinant CDV-5804PeH and neuroadapted Snyder Hill isolate
Summary of the method: as §1

[2] = system: established human and animal cell lines and primary human PBMCs; assay: CytoTox96 non-radioactive cytotoxicity assay; assay type: cell-based
Summary of the method: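 CytoTox96 non-radioactive cytotoxicity assay; highest concentration tested 75 µM. Signal normalised to vehicle controls as %-toxicity = 100-((specific_490nm)/([…])*100). CC₅₀ derived from the mean of four replicates. Compound dissolved in DMSO. Cell lines kept at 37°C, 5% CO₂ in DMEM with 7.5% FBS.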

[3] = single-dose oral PK study in ferrets; assay type: in vivo; conditions: ferret, single-dose p.o. 50 mg/kg
Summary of the method: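 Ferrets given a single oral dose of 50 mg/kg in PEG-200/0.5% methylcellulose (10/90) at time zero, with blood sampled at set time points afterwards. Plasma prepared from heparinised blood. Drug quantified by internal-standard, reversed-phase isocratic HPLC with positive-ion electrospray LC/MS/MS. PK parameters estimated by modelling software.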

serum protein binding = assay type: in vitro ADME
[4] = shelf-stability at ambient temperature; assay type: physicochemical
MeV polymerase complex = MeV polymerase complex (Measles virus, UniProt P12576); assay: minigenome luciferase replicon reporter assay, MeV; assay type: cell-based; conditions: 10 µM highest
CDV polymerase complex = CDV polymerase complex (Canine distemper virus, UniProt P24658); assay: minigenome luciferase replicon reporter assay, CDV; assay type: cell-based; conditions: 10 µM highest
RSV polymerase complex = RSV polymerase complex (Human respiratory syncytial virus A, UniProt P28887); assay: minigenome luciferase replicon reporter assay, RSV; assay type: cell-based; conditions: 10 µM highest
[5] = system: CDV-5804PeH recombinants harboring L resistance mutations; assay: dose-response inhibition of resistant CDV-5804PeH recombinants; assay type: cell-based, canine distemper virus
Summary of the method: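 Candidate L resistance mutations introduced singly into the CDV-5804PeH background by site-directed mutagenesis. Recombinants recovered, and mutations confirmed by RT-PCR and cDNA sequencing. Dose-response inhibition measured as cell-associated viral titres (TCID₅₀ on Vero-cSLAM cells), as mean ± SD of at least three independent experiments. Four-parameter variable-slope regression.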

CDV-5804PeH = assay: oral efficacy in ferrets infected intranasally with lethal CDV-5804PeH; assay type: in vivo, ferret
Summary of the method: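 Male and female adult European ferrets without CDV immunity, infected intranasally with 1×10⁵ TCID₅₀ CDV-5804PeH per animal (~10 LD₅₀). Dosing by gastric gavage at 50 mg/kg b.i.d. in PEG200/0.5% methylcellulose (10/90). Post-exposure arm starts 3 days post-infection and runs 14 days; controls receive vehicle. Daily clinical observation. Blood and weights taken days 0, 3, 7, 10, 14, then weekly. Survival analysed by log-rank (Mantel-Cox) test.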

[6] = rat model; cited from earlier work
[7] = cited from earlier work

MeV polymerase complex, sequence (P12576 whole entry): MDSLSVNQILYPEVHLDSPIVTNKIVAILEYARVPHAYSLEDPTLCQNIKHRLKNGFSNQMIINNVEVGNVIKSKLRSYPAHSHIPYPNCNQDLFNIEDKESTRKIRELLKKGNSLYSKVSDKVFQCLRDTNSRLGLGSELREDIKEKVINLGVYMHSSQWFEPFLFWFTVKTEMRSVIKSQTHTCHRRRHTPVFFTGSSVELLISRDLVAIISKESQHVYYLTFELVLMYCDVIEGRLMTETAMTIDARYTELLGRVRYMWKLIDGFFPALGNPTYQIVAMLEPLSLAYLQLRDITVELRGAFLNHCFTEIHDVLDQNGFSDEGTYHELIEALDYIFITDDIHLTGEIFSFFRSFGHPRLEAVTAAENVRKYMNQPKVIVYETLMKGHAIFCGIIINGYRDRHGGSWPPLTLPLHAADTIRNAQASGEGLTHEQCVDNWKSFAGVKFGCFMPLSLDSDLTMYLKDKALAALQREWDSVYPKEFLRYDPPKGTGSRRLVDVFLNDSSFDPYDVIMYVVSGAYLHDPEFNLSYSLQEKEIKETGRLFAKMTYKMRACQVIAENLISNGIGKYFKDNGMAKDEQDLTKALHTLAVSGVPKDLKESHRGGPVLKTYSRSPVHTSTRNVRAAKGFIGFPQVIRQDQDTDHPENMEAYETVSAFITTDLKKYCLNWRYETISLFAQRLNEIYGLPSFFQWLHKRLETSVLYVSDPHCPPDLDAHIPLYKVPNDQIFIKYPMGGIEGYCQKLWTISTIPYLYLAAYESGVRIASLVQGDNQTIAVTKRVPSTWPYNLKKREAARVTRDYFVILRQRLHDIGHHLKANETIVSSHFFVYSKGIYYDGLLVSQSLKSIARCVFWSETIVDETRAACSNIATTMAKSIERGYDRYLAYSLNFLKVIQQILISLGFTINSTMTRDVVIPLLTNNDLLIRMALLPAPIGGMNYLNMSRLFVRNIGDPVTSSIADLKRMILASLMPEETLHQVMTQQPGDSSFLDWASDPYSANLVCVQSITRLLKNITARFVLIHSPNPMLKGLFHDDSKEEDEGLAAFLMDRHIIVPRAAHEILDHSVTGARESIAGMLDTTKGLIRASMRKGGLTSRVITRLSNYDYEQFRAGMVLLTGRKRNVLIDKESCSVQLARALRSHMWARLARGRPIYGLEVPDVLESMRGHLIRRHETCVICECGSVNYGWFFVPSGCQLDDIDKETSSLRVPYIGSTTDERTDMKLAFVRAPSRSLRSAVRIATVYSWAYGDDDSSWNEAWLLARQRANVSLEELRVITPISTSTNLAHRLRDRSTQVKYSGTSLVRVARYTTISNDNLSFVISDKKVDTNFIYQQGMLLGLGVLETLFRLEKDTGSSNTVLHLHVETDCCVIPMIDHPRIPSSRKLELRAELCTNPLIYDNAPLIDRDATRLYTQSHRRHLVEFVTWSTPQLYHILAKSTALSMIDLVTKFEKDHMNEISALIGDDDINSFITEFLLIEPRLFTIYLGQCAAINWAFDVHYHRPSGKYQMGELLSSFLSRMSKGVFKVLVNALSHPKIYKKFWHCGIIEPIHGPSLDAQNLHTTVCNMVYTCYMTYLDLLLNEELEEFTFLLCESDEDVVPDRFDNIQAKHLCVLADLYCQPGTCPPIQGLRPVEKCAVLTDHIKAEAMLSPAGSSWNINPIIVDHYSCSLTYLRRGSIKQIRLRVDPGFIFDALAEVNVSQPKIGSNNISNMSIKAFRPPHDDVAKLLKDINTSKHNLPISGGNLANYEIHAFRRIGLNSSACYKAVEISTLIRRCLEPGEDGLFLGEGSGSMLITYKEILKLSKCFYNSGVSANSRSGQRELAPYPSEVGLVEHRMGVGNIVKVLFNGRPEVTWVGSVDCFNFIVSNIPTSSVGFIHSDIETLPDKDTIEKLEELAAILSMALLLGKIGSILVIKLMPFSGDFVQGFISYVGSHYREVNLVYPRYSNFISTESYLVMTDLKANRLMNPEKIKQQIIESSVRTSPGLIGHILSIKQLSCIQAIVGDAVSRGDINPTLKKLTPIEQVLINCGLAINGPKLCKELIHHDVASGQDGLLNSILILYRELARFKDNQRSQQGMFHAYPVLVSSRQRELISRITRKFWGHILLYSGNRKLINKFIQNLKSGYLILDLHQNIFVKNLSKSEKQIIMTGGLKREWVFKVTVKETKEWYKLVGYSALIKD
MeV polymerase complex, sequence (P03422 whole entry, further chain): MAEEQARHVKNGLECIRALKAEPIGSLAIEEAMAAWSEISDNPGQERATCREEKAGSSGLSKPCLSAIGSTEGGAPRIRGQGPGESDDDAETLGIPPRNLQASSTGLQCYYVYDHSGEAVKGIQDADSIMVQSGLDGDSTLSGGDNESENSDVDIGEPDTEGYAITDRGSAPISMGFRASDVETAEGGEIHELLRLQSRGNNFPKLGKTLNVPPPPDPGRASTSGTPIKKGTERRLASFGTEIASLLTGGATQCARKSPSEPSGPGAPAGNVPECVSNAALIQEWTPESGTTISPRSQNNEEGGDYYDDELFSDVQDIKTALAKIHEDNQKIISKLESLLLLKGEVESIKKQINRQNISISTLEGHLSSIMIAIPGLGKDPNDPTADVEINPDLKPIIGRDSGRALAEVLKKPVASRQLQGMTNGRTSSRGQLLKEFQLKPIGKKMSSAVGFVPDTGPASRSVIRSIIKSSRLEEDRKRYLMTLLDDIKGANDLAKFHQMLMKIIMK
RSV polymerase complex, sequence (P28887 whole entry, one chain of several): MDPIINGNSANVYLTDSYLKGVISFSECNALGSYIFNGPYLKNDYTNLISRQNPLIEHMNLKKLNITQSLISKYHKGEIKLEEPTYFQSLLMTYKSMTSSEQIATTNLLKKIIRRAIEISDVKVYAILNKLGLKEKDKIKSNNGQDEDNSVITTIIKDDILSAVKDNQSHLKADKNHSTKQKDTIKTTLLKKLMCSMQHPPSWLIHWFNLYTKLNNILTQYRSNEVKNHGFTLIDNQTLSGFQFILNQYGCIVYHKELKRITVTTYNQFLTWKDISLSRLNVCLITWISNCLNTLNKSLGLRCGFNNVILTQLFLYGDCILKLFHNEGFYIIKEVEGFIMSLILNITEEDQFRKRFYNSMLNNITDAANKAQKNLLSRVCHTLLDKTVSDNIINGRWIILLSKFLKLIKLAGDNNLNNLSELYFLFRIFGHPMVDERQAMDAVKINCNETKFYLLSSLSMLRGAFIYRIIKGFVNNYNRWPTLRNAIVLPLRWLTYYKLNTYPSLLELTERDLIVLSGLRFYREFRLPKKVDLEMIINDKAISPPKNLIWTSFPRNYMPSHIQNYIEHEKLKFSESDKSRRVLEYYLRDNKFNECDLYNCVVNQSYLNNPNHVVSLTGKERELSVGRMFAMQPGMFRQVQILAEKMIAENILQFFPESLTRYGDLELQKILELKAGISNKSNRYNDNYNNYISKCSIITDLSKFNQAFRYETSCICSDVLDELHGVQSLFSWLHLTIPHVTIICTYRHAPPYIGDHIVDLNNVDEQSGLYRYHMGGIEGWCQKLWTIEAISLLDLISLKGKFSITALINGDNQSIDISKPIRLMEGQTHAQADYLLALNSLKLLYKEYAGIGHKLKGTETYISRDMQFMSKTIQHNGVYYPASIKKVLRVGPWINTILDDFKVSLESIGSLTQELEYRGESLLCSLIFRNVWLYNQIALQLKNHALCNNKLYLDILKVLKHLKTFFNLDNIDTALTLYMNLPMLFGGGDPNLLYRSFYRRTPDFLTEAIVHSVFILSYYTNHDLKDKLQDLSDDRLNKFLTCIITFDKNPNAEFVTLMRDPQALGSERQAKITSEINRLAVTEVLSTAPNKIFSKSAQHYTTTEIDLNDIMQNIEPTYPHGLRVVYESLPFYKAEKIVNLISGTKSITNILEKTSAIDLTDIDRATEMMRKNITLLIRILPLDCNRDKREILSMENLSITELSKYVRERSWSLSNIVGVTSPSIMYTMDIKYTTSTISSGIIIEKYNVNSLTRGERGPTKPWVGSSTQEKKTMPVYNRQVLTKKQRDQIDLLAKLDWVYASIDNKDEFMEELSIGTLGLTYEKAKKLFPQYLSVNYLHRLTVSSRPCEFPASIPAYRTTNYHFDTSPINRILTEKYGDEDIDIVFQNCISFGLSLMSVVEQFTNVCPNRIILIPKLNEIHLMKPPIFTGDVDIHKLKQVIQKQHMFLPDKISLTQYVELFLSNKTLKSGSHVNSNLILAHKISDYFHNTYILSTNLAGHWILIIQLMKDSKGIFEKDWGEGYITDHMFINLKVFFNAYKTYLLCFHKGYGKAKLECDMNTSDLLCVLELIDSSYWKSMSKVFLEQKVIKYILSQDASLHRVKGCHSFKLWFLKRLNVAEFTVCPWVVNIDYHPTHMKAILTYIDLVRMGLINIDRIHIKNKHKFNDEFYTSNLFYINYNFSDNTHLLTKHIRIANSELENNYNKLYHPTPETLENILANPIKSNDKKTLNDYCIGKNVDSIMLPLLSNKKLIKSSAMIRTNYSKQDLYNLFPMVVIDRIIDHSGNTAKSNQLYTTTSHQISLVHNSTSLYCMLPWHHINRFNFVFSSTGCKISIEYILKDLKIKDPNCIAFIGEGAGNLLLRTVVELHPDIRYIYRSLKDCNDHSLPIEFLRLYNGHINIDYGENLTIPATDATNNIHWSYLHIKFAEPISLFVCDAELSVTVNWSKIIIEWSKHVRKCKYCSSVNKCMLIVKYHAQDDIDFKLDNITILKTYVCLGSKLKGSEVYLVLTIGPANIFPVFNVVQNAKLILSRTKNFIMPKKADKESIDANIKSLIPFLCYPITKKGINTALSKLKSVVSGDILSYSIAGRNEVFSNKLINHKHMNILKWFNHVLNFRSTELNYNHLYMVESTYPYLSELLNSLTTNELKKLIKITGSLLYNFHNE

Cn1nc(C(F)(F)F)cc1C(=O)Nc1ccc(S(=O)(=O)N2CCCC[C@H]2CCN2CCOCC2)cc1 [ERDRP-0519]
selectivity indices (SI), CC50/EC50 (MeV isolates; against all MeV targets analyzed): > 200
antiviral potency (MeV isolates; panel of MeV isolates representing clades currently endemic worldwide): nanomolar
potency reduction against CDV strains relative to MeV [1]: approximately 2 fold
cytotoxicity [2]: low cytotoxicity
peak plasma concentration ([3]; PEG-200/0.5% methylcellulose (10/90)): exceeded 1,500 ng/ml
peak plasma concentration ([3]; converted from ng/ml): approximately 3.5 µM
serum protein binding (serum protein binding): < 95%
shelf-stability [4]: exceeded one year without loss of activity
inhibition of RdRp (replicon reporter) activity (MeV polymerase complex): potently inhibited
inhibition of RdRp (replicon reporter) activity (CDV polymerase complex): potently inhibited
inhibition of RdRp (replicon reporter) activity (RSV polymerase complex): not blocked
increase in EC90 concentration versus standard CDV-5804PeH ([5]; CDV-5804PeH-LG835R): approximately 8 fold
increase in EC90 concentration versus standard CDV-5804PeH ([5]; CDV-5804PeH-LH589Y): approximately 8 fold
increase in EC90 concentration versus standard CDV-5804PeH ([5]; CDV-5804PeH-LH816L): approximately 8 fold
increase in EC90 concentration versus standard CDV-5804PeH ([5]; CDV-5804PeH-LN398D): approximately 2 fold
increase in EC90 concentration versus standard CDV-5804PeH ([5]; CDV-5804PeH-LT751I): > 20 fold
increase in EC90 concentration versus standard CDV-5804PeH ([5]; CDV-5804PeH-LT776A): > 20 fold
PBMC responsiveness (PHA-stimulated proliferation) (CDV-5804PeH; PET group): only transiently impaired
clinical signs of disease (CDV-5804PeH; PET group): remained subclinical
humoral response (neutralizing antibodies) (CDV-5804PeH; PET group): strong humoral response
signs of compound-induced toxicity (CDV-5804PeH; PET group, 50 mg/kg p.o. b.i.d. for 14 days): not observed signs of compound-induced toxicity
prolongation of survival of treated ferrets (CDV-5804PeH; pre-exposure prophylaxis): up to 2 fold
animal survival (CDV-5804PeH; prophylactic dosing, 50 mg/kg p.o. b.i.d. from 24 hours pre-infection): significantly prolonged animal survival
interferon induction levels in PBMCs (CDV-5804PeH; prophylactically treated animals): low interferon induction levels
clearance of infection (CDV-5804PeH; therapeutically dosed animals, by day 28 pI): completely cleared the infection
oral availability [6]: 39%
bidirectional membrane permeability [7]: high
